Active and inactive are the calls of the source. The calls are words filed in the database; no cut-off is given here.

Type in all cases: cell-based
Assay [1] concerns the target Toll-like receptor 2 (Homo sapiens) (UniProt O60603). The assay is described as follows: Agonist activity at human TLR2 stably expressed in HEK293 cells co-expressing secreted alkaline phosphatase assessed as NF-kappaB induction by liquid handler-assisted reporter gene assay. In a few lines: (§1)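 HEK293 reporter cells stably co-transfected with the respective human TLR or NOD receptor plus NF-κB/AP-1-driven secreted alkaline phosphatase, kept in selection medium. About 10^5 cells/ml were incubated with graded concentrations of test compound in 384-well format. Supernatant sAP was read colorimetrically at 620 nm with an alkaline phosphatase-specific chromogen in detection medium.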

The target in assay [2] is Toll-like receptor 4 (Homo sapiens) (UniProt O00206). The assay is described as follows: Agonist activity at human TLR4 stably expressed in HEK293 cells co-expressing secreted alkaline phosphatase assessed as NF-kappaB induction by liquid handler-assisted reporter gene assay. In a few lines: as §1
For orientation: In a reporter assay the amount or activity of a reporter protein is the signal.

Assay [3] deals with Toll-like receptor 5 (Homo sapiens) (UniProt O60602). The assay can be described thus: Agonist activity at human TLR5 stably expressed in HEK293 cells co-expressing secreted alkaline phosphatase assessed as NF-kappaB induction by liquid handler-assisted reporter gene assay. In a few lines:
as §1

Assay [4] concerns the target Toll-like receptor 3 (Homo sapiens) (UniProt O15455). The assay can be described thus: Agonist activity at human TLR3 stably expressed in HEK293 cells co-expressing secreted alkaline phosphatase assessed as NF-kappaB induction by liquid handler-assisted reporter gene assay. Put shortly:
as §1

Assay [5] deals with Nucleotide-binding oligomerization domain-containing protein 2 (Homo sapiens, UniProt Q9HC29). The assay can be described thus: Agonist activity at human NOD2 stably expressed in HEK293 cells co-expressing secreted alkaline phosphatase assessed as NF-kappaB induction by liquid handler-assisted reporter gene assay. Put shortly: as §1
The target of another assay is T1, Toll-like receptor 8 (Homo sapiens, UniProt Q9NR97).
T1 sequence (Q9NR97 whole entry): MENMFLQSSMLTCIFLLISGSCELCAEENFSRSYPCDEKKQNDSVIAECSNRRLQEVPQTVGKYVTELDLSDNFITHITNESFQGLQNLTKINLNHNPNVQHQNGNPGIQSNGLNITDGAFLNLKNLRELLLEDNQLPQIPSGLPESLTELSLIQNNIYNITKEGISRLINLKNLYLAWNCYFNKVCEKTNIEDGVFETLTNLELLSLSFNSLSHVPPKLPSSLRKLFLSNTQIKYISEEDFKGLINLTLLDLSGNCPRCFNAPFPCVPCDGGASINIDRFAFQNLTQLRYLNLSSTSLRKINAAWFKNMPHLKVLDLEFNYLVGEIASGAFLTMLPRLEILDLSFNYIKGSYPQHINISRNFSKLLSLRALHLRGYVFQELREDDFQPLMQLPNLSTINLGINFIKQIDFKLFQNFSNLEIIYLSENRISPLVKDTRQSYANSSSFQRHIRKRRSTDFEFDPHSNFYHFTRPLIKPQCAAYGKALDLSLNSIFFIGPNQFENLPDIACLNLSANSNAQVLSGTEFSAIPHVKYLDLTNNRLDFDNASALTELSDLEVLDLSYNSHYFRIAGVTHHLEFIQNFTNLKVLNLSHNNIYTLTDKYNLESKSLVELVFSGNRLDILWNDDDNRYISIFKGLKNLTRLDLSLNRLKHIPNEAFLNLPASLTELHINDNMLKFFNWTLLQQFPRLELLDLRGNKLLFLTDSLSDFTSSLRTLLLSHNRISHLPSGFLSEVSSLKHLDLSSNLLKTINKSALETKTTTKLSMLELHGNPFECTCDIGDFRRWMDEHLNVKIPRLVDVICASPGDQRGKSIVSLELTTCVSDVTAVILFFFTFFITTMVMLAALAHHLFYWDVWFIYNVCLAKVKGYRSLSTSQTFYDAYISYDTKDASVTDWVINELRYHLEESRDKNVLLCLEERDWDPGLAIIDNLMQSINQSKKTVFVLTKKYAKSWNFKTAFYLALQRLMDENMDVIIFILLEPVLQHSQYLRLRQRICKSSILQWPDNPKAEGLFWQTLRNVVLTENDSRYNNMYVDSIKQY
The assay can be described thus: Agonist activity at human TLR8 stably expressed in HEK293 cells co-expressing secreted alkaline phosphatase assessed as NF-kappaB induction by liquid handler-assisted reporter gene assay. Put shortly: as §1

In assay [6] the target is T2, Toll-like receptor 9 (Homo sapiens) (UniProt Q9NR96).
T2 sequence (whole entry): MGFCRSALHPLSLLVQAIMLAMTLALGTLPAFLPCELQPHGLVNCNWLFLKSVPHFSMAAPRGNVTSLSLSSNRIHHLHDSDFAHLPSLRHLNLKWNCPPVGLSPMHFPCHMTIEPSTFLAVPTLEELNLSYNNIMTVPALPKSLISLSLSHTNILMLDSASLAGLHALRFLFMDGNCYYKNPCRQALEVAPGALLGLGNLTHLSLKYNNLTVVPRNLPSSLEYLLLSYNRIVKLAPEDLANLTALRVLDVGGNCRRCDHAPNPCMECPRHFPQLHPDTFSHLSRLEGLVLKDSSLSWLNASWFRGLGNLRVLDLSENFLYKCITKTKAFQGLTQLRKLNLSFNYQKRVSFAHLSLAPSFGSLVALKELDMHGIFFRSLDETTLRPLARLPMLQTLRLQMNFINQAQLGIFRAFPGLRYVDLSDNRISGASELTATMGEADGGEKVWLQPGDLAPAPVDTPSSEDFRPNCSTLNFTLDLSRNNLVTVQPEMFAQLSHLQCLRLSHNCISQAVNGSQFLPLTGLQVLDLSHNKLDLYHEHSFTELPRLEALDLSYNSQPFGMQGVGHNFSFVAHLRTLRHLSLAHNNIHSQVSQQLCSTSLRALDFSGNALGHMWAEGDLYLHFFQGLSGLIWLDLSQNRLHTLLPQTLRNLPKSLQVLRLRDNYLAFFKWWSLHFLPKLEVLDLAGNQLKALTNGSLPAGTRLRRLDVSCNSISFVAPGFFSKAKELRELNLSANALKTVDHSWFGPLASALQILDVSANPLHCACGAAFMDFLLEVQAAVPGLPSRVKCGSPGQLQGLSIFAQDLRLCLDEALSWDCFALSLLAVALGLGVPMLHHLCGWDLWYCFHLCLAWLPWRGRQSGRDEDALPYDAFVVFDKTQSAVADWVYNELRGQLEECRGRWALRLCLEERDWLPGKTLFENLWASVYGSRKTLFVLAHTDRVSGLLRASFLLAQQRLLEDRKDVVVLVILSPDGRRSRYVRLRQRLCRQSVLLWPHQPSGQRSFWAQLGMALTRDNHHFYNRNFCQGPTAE
The assay is described as follows: Agonist activity at human TLR9 stably expressed in HEK293 cells co-expressing secreted alkaline phosphatase assessed as NF-kappaB induction by liquid handler-assisted reporter gene assay. In a few lines:
as §1

Sequence of Toll-like receptor 2 (Homo sapiens) (O60603 whole entry): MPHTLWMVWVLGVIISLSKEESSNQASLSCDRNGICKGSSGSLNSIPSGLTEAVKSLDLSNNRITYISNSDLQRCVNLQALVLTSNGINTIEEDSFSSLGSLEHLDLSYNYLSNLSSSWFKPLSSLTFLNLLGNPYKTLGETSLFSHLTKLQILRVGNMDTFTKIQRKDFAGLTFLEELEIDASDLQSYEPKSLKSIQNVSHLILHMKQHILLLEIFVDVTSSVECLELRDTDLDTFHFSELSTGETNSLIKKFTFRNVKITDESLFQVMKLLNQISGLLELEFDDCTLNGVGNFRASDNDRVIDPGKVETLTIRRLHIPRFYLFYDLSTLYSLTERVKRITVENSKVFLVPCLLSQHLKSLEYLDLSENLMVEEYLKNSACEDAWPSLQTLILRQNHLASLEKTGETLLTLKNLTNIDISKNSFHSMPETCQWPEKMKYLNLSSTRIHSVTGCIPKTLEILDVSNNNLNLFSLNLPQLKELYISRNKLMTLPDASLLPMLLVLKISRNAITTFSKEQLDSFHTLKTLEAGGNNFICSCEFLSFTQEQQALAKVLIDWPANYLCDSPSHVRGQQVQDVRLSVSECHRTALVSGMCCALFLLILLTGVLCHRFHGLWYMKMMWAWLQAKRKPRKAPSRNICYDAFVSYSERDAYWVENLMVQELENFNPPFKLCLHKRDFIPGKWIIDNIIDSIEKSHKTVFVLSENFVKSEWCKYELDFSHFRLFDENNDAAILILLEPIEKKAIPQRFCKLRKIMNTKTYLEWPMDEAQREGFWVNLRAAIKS
Sequence of Nucleotide-binding oligomerization domain-containing protein 2 (Q9HC29 whole entry, the tested form may be a part): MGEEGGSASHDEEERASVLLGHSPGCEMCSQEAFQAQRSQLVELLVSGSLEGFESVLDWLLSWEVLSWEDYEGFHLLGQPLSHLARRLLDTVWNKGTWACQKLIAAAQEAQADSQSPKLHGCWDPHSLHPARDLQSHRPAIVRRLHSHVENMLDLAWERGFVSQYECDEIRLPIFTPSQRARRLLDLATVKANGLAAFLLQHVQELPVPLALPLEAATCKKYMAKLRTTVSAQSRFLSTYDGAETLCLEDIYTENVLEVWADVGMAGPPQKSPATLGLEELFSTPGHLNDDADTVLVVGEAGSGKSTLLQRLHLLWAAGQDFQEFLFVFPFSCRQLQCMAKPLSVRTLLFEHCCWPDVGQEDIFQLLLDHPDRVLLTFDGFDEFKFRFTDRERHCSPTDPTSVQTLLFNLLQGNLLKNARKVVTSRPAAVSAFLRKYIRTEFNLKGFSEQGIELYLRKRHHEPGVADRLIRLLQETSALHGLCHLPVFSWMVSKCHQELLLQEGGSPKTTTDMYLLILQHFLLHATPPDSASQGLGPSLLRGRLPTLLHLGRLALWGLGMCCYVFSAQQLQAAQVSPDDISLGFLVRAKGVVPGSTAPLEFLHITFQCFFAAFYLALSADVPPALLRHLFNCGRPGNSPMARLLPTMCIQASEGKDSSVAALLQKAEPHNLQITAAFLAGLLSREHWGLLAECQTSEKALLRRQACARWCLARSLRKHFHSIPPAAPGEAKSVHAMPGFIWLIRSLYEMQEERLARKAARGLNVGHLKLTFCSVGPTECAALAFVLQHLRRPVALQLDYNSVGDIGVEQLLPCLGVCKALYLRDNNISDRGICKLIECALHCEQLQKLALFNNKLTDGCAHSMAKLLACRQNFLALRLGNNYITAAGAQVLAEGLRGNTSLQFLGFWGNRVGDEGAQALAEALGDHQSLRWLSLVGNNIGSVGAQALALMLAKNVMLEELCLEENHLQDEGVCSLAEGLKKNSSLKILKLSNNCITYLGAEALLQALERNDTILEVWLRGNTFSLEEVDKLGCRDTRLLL
Sequence of Toll-like receptor 4 (Homo sapiens) (O00206 whole entry): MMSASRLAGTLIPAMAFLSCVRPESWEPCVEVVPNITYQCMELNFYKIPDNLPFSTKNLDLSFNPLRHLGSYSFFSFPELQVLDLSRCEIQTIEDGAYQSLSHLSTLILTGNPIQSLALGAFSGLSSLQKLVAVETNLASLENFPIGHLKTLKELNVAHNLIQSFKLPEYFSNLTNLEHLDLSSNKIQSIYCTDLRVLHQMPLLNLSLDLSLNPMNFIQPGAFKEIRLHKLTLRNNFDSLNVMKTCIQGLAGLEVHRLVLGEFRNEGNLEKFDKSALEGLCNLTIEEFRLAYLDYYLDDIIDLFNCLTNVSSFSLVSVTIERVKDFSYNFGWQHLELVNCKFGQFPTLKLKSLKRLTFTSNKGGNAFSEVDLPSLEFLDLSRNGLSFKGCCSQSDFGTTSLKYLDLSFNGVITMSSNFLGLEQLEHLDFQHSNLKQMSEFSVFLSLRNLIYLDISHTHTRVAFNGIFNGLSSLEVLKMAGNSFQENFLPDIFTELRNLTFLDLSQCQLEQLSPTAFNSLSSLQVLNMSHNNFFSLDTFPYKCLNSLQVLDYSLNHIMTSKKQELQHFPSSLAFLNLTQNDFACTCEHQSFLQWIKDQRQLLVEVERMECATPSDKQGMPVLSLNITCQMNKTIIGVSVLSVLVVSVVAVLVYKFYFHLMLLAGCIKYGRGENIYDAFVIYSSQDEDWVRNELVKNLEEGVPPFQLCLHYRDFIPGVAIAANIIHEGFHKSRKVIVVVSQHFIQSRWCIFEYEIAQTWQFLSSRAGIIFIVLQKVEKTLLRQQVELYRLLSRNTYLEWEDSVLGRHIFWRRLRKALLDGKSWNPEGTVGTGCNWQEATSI
Sequence of Toll-like receptor 5 (Homo sapiens) (O60602 whole entry): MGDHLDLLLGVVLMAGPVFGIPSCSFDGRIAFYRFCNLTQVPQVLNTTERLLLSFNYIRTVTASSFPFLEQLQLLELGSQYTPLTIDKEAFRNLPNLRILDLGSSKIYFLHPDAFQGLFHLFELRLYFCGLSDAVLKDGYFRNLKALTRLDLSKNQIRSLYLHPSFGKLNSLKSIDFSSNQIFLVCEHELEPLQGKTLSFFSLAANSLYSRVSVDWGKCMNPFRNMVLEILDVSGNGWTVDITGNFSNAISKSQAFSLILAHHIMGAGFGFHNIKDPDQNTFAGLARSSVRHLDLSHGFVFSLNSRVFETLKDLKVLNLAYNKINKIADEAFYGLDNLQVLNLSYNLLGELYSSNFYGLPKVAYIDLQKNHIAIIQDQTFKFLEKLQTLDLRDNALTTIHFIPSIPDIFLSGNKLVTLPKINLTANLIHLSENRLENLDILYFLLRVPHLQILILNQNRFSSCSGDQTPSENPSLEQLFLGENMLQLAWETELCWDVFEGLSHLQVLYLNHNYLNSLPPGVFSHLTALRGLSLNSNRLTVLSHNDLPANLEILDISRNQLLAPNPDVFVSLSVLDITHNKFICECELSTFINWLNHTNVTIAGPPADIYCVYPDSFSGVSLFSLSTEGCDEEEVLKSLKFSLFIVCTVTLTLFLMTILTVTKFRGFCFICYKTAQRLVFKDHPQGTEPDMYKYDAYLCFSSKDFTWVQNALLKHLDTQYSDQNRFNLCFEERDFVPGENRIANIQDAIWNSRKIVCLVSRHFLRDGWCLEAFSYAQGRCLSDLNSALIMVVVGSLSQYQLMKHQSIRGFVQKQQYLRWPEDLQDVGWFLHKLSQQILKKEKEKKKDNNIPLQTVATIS
Sequence of Toll-like receptor 3 (Homo sapiens) (O15455 whole entry): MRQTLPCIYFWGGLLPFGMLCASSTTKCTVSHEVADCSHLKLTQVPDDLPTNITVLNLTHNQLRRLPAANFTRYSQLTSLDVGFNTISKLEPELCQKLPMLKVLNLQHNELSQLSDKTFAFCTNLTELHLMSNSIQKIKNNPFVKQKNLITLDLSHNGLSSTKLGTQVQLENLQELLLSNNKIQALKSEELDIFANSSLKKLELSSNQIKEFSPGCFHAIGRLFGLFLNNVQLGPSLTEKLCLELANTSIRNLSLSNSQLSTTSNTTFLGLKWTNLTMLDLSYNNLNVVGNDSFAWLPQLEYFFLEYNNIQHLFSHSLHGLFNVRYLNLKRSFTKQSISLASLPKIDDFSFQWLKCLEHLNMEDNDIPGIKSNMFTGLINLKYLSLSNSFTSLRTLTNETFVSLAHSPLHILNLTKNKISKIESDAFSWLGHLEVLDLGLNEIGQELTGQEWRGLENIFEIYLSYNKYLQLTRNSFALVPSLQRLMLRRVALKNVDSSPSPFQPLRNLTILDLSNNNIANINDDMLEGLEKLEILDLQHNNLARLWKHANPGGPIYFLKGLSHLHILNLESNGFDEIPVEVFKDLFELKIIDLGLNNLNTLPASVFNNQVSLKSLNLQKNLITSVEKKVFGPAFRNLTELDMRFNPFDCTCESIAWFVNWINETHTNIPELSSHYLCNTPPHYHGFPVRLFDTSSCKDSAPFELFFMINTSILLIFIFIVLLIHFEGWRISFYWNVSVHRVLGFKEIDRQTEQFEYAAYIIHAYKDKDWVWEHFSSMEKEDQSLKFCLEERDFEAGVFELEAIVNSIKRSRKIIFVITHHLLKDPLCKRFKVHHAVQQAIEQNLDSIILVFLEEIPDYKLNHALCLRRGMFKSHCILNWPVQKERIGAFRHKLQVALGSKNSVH

Regarding `CCCCCn1c(NC(C)=O)nc2ccccc21`, the result in assay [1], in assay [2], in assay [3], in assay [4], in assay [5] and in assay [6] was inactive. Further, the EC50 entry at Toll-like receptor 8 was “Not Active”.

On to `CCCCCn1c(N)nc2c(-c3ccccc3)cccc21`, for which the outcome in assay [1], in assay [2], in assay [3], in assay [4], in assay [5] and in assay [6] was inactive. Moreover, the EC50 entry on Toll-like receptor 8 is “Not Active”.

For the compound `CCCCCn1c(N)nc2c(Br)cccc21`, the result in assay [1], in assay [2], in assay [3], in assay [4], in assay [5] and in assay [6] was inactive. For the same compound, on Toll-like receptor 8, the EC50 result is “Not Active”.

For `CCCCOC(=O)n1c(N)nc2ccccc21`, the result in assay [1], in assay [2], in assay [3], in assay [4], in assay [5] and in assay [6] was inactive. On Toll-like receptor 8, the EC50 entry is given as “Not Active”.

For `Nc1nc2ccccc2n1Cc1ccccc1`, the result in assay [1], in assay [2], in assay [3], in assay [4], in assay [5] and in assay [6] was inactive. Moreover, at Toll-like receptor 8, the EC50 result is “Not Active”.

For the compound `CCCCC1C(N)=Nc2ccccc21.Cl` (stereo unspecified), the outcome in assay [1], in assay [2], in assay [3], in assay [4], in assay [5] and in assay [6] was inactive. The EC50 result at Toll-like receptor 8 is listed as “ND(Unstable)”.

`CCCCCn1c(N)nc2cc3ccccc3cc21`: the result in assay [1], in assay [2], in assay [3], in assay [4], in assay [5] and in assay [6] was inactive. Also, the EC50 result on Toll-like receptor 8 was “Not Active”.

`CCCCCn1c(N)nc2c(Cl)cccc21`: the outcome in assay [1], in assay [2], in assay [3], in assay [4], in assay [5] and in assay [6] was inactive. Also, the EC50 result on Toll-like receptor 8 is “Not Active”.

Turning to `CCCCCn1c(N)nc2c(OCc3ccccc3)cccc21`, the outcome in assay [1], in assay [2], in assay [3], in assay [4], in assay [5] and in assay [6] was inactive. Further, the EC50 result on Toll-like receptor 8 is “Not Active”.

As for `CCCCCn1c(N)nc2ccc3ccccc3c21`, the outcome in assay [1], in assay [2], in assay [3], in assay [4], in assay [5] and in assay [6] was inactive. In addition, the EC50 result on Toll-like receptor 8 is recorded as “Not Active”.

On to `CCCCCn1c(N)nc2c(C(F)(F)F)cccc21`, for which the outcome in assay [1], in assay [2], in assay [3], in assay [4], in assay [5] and in assay [6] was inactive. Moreover, the EC50 entry at Toll-like receptor 8 is listed as “Not Active”.

For the compound `CCCCCn1c(N)nc2c(C)cccc21`, the outcome in assay [1], in assay [2], in assay [3], in assay [4], in assay [5] and in assay [6] was inactive.

Turning to `CCCCCn1c(N)nc2ncccc21`, the result in assay [1], in assay [2], in assay [3], in assay [4], in assay [5] and in assay [6] was inactive. In addition, the EC50 result at Toll-like receptor 8 was “Not Active”.

Take `CCCCCn1c(N)nc2ccncc21`: the result in assay [1], in assay [2], in assay [3], in assay [4], in assay [5] and in assay [6] was inactive. In addition, on Toll-like receptor 8, the EC50 entry was “Not Active”.

Take `CCCCCn1c(N)nc2c([N+](=O)[O-])cccc21`: the outcome in assay [1], in assay [2], in assay [3], in assay [4], in assay [5] and in assay [6] was inactive. In addition, at Toll-like receptor 8, the EC50 entry was “Not Active”.

Consider `CCCCCn1c(N)nc2c(F)cccc21`, for which the result in assay [1], in assay [2], in assay [3], in assay [4], in assay [5] and in assay [6] was inactive. Further, the EC50 result on Toll-like receptor 8 is “Not Active”.

Source of the values: ChEMBL document CHEMBL3352666, “Human Toll-like receptor 8-selective agonistic activities in 1-alkyl-1H-benzimidazol-2-amines” (J Med Chem, 2014).
